Most compounds without a hit are left out; they make up all but 29% or so of the library.
CYP2C19 inhib – blocks human cytochrome P450 2C19 | P33261 | CYP2C19 Supersomes, luciferin-H EGE luminescence, 30 min | inhibition, % at 5 µM | 21% of 96,000 active;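 active = CYP2C19 inhibition above a set limit at 5 µM in the primary screen, cut at about 50% in these data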;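 also: plate controls were negative control wells for no effect and 2.5 mM tranylcypromine positive control for full effect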
CYP2C19 activ – cytochrome P450 2C19 (human) activation; 96,000 tested, under 10 active; activation factor at 5 µM; recombinant CYP2C19, luciferin-H EGE luminescence; stronger effect = higher value; 0 = fully inhibited enzyme, 1 = untreated enzyme;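 active = activation factor of at least 2 at 5 µM in the primary screen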;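 also: 0 = wells with 2.5 mM tranylcypromine and 1 = vehicle-only wells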
CYP2C9 inh – human CYP2C9 inhibition; CYP2C9 Supersomes, luciferin-H conversion, luminescence; inhibition, % at 5 µM; 20% of 96,000 active; AID 777;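 active = blocking of liver enzyme CYP2C9 beyond about 50% at 5 µM, limit read from the data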
Target sequence (P11712 whole entry, looked up): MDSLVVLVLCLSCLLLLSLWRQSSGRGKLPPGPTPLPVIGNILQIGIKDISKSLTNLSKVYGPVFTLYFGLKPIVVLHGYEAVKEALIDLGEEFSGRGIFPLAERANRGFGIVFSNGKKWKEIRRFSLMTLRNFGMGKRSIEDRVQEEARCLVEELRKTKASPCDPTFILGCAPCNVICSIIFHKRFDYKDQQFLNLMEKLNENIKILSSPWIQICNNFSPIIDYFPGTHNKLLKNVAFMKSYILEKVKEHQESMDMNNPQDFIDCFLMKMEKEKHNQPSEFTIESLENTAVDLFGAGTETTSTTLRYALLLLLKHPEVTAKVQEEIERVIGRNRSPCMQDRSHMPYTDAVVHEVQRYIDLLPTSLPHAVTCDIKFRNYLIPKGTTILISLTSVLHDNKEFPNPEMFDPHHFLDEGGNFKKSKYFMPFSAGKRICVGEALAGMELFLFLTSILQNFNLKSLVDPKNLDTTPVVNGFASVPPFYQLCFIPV
E coli WT exp – growth inhibitors of E. coli BW25113 wild type; growth inhibition, % at 100 µM; 0.15% of 98,000 active; AID 710; OD600 absorbance;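 active = growth inhibition above about 50% at one test dose, limit read from the data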;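 also: growth measured after 20 h incubation at 37 °C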
CYP2C9 act – increases human cytochrome P450 2C9 activity. P11712. recombinant CYP2C9, luciferin-H conversion, luminescence; stronger effect = higher value; factor 1 = untreated enzyme, 0 = blocked. activation factor at 5 µM. 1.4% of 96,000 active;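 active = activation factor of 2 or more for CYP2C9 at a 5 µM dose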;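 also: 0 = sulfaphenazole-blocked wells and 1 = vehicle-only wells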
Ecoli tolC – growth inhibitors of E. coli BW25113 tolC mutant | growth inhibition, % at 10 µM (by protocol) | 2.2% of 65,000 active | AID 573 | OD615;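 active = growth inhibition at or above a cutoff equal to the mean over every tested compound plus 3 SD, cut at about 60% in these data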;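 also: growth measured after 20 h incubation at 37 °C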
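Test system: tolC-deleted E. coli BW25113 | Medium: LB with kanamycin 50 µg/mL | Compound dosing: Single concentration, 10 µM final per compound | Schedule: 37 °C, 20 h exposure | Measured by: OD at 615 nm | Evaluation: Percent growth inhibition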
Active calls of the source: *; · = no result given.

SMILES	CYP2C19 inhib	CYP2C19 activ	CYP2C9 inh	E coli WT exp	CYP2C9 act	Ecoli tolC
Cc1ccc(C(=O)c2ccc(C(F)(F)F)cc2)cc1	35	0.6	14	0	0.9	·
O=c1[nH]c2c(c3c1CCCC3)CCCC2	4	1	-5	3	1.1	5
COc1ccc(Cc2nnc(NC(=O)CSc3ccc(C)cc3)s2)cc1OC	-3	1	-3	-4	1	·
CC(C)(C)C(=O)Nc1nc(=S)ss1	33	0.7	92*	3	0.1	·
O=C(c1cc(N2CCCCC2)nc2ccccc12)N1CCOCC1	0	1	9	1	0.9	1
Cc1noc(C)c1C(=O)OCC(=O)c1cc(C)n(Cc2ccccc2Cl)c1C	90*	0.1	87*	-10	0.1	55
Cc1ccc(SCCNC(=O)CN(c2ccc3c(c2)OCO3)S(C)(=O)=O)cc1	92*	0.1	92*	2	0.1	12
COc1ccc(N2C3=[N+](CC2(C)O)c2ccccc2CC3)cc1 (stereo not drawn)	21	0.8	15	-3	0.9	-9
CCOC(=O)N1CCN(S(=O)(=O)N(C)C)CC1	10	0.9	-8	-2	1.1	-30
CCOC(=O)c1[nH]c(C(=O)O)c(CCC(=O)OC)c1C	-8	1.1	4	0	1	1
Cc1ccc(N(CC(=O)Nc2ccc(C)cc2C)S(=O)(=O)N2CCCC2)cc1	20	0.8	80*	-15	0.2	·
Cc1cc(C)c2c(=O)[nH]c(SCC(=O)NCc3ccccc3)nc2n1	34	0.7	30	-8	0.7	·
COc1ccc(-n2c(NCCN(C)C)nc3sc4c(c3c2=O)CCCCC4)cc1	10	0.9	30	1	0.7	·
O=S(=O)(c1ccc(Cl)cc1)N1CCC(N2CCCCCC2)CC1	-4	1	-16	-6	1.2	1
Cc1ccc(NC(=O)Cc2nnc(SCC(=O)c3ccc(Br)cc3)n2C)cc1	1	1	-7	-4	1.1	·
Cc1sc2nc(SCC(=O)NCc3cccs3)[nH]c(=O)c2c1C	19	0.8	67*	-6	0.3	8
CCOC(=O)c1sc(NC(=O)c2ccccc2)cc1C	24	0.8	28	-5	0.7	·
COc1ccccc1CC(=O)Nc1ccccc1O	62*	0.4	-245	5	3.5*	·
COc1ccc(-c2nnc(SCC(=O)NC(C)c3ccccc3)o2)cc1OC (stereo not drawn)	62*	0.4	-10	-7	1.1	15
Cc1nn(-c2ccccc2)c2sc(C(=O)NC3CCCCC3)cc12	23	0.8	70*	-1	0.3	6
O=C(N/N=C/c1cccc([N+](=O)[O-])c1)c1ccc2nc[nH]c2c1	24	0.8	51*	4	0.5	·
CC(C)C(C(=O)NCc1ccco1)N(C(=O)CNS(=O)(=O)c1ccc(Cl)cc1)C1CCCC1 (stereo not drawn)	14	0.9	18	2	0.8	73*
CCOC(=O)C1CCCN(c2c(NCCc3ccc(S(N)(=O)=O)cc3)c(=O)c2=O)C1 (stereo not drawn)	-8	1.1	3	5	1	-3
Cc1csc(NC(=O)Cc2c[nH]c3ccccc23)n1	35	0.6	28	38	0.7	·
Cc1cc(C)c(S(=O)(=O)NNC(=O)C2CCN(Cc3ccccc3)CC2)c(C)c1	-10	1.1	-30	3	1.3	·
SMILES	CYP2C19 inhib	CYP2C19 activ	CYP2C9 inh	E coli WT exp	CYP2C9 act	Ecoli tolC
COc1ccccc1NC(=O)CSc1nnc(C)n1CCc1ccccc1	41	0.6	53*	5	0.5	7
Cc1sc(CO)c(Sc2ccccc2)c1C(=O)O	·	·	·	2	·	-30
COC(=O)c1ccccc1S(=O)(=O)N1CCC(c2nc3ccccc3o2)CC1	87*	0.1	81*	-1	0.2	19
O=C(CCCn1c(SCC(=O)NC2CCCC2)nc2ccccc2c1=O)NCC1CCCO1 (stereo not drawn)	·	·	·	·	·	-6
Cc1ccc(-c2cc(C(=O)NCc3ccccn3)c3ccccc3n2)cc1C	33	0.7	59*	-15	0.4	·
CC(C)c1ccc(NC(=O)NC2CCN(CC(=O)Nc3cccc4ccccc34)CC2)cc1	56*	0.4	13	-5	0.9	·
Cc1ccc(N2CC(C(=O)Nc3nnc(C(C)C)s3)CC2=O)cc1 (stereo not drawn)	2	1	58*	0	0.4	-19
C=CCOC(=O)N1CCN(c2cccc(C(F)(F)F)c2)CC1	96*	0	80*	10	0.2	13
CCOc1ccc(NC(=O)CN(C)S(=O)(=O)c2cccs2)cc1	20	0.8	-32	5	1.3	-11
Cc1ccc(SC(C)c2nc(-c3ccccc3)no2)cc1 (stereo not drawn)	90*	0.1	85*	-2	0.2	40
O=S1(=O)CCN(Cc2cccc(Cl)c2)CC1	36	0.6	-1	1	1	·
O=C(c1cc(-c2cccnc2)nc2ccc(Br)cc12)N1CCN(c2ncccn2)CC1	34	0.7	58*	-16	0.4	18
CC(C(=O)Nc1sc2c(c1C(=O)NCc1ccco1)CCCC2)N1C(=O)c2ccccc2C1=O (stereo not drawn)	-6	1.1	8	-13	0.9	·
O=C(c1ccco1)N1CCC(n2nnc3ccccc32)CC1	-4	1	35	4	0.6	11
COC(=O)CCC(=O)NNC(=O)CCCOc1ccc(Cl)cc1Cl	11	0.9	1	6	1	·
Cc1ccccc1C(=O)NCCSc1ccccc1	38	0.6	-10	10	1.1	·
CCc1ccc(NC(=O)c2cccnc2)cc1	-8	1.1	-5	4	1.1	-5
CCCCn1c(SCC2CCCCO2)nc2cc(S(N)(=O)=O)ccc21 (stereo not drawn)	7	0.9	46	5	0.5	4
CCc1ccc(C2(C)SC(NC(C)=O)=NN2C(C)=O)cc1 (stereo not drawn)	71*	0.3	23	2	0.8	·
O=C(c1ccco1)N1CCN(CCOCCOc2cccc3ccccc23)CC1	68*	0.3	57*	-1	0.4	9
CCOC(=O)N1CCC(NC(=O)C(CC(C)C)NC(=O)C2CCC(C)CC2)CC1 (stereo not drawn)	38	0.6	3	1	1	·
CC(NC(=O)C(=O)NN=C1CCCCCCCCCCC1)c1ccccc1 (stereo not drawn)	14	0.9	-3	-1	1	·
O=c1c(F)cn(C2CCCO2)c(=O)n1Cc1c(F)cccc1Cl (stereo not drawn)	92*	0.1	16	-1	0.8	-13
O=C(Nc1ccc(Br)cc1)C1CC=CCC1C(=O)OCC1CCCO1 (stereo not drawn)	51*	0.5	10	-3	0.9	·
CCOC(=O)N1CCN(CC(O)COC2CC(C)CCC2C(C)C)CC1 (stereo not drawn)	57*	0.4	48	7	0.5	·
O=S(=O)(Nc1ccc2c(c1)CCC2)c1cccs1	99*	0	83*	-1	0.2	22

Assay outcomes: PubChem BioAssay, several laboratories
